Test results: paper PMC4172508 (Bioorganic & medicinal chemistry, 2014)

How the values were obtained:
H1299 cells [1] = settings: previous study ref 5; cited from earlier work
[2] = Stability of injectable solution; type: physicochemical
[3] = test system: KRAS-mutant lung cancer cell line H157 xenografts; settings: cited from earlier work
H157 cells [4] = settings: previous study ref 5; cited from earlier work
[5] = especially in low-pH conditions; cited from earlier work
[6] = compared with oncrasin-60 (NSC-741909); cited from earlier work
Calu3 cells [7] = settings: previous study ref 5; cited from earlier work
[8] = Stability of stock solution; type: physicochemical; settings: Solutol HS15 and ethyl alcohol
Outline: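 Stock solution: 70 mg prodrug or 60 mg parent drug per ml of 75% (w/v) Solutol HS15 in ethanol (about 20% v/v ethanol). It was stored in capped brown glass tubes at room temperature or 4°C. At intervals, samples were diluted 100-fold in acetonitrile/water (4/1) for C18 HPLC with UV detection at 280 nm.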

Balb/c mice = test: Acute toxicity study; type: in vivo
H460 cells [9] = settings: previous study ref 5; cited from earlier work
H1299 cells [10] = test: Cell viability, sulforhodamine B assay; type: cell-based; settings: H1299, 3 days after treatment
Outline: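 Sulforhodamine B assay on the lung cancer line. Cells were exposed to a range of test compound concentrations, and viability was read 3 days after treatment. DMSO-treated control cells were set to 100. Values are mean ± SD of quadruplicate wells.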

[11] = test system: human renal cancer cell line A498 xenograft; settings: compared with oncrasin-60 (NSC-741909); cited from earlier work
[12] = Tissue distribution in nude mice bearing Calu3 xenograft tumors; type: in vivo; settings: 24 h
Outline: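 Nude mice (7–8 weeks) bearing subcutaneous Calu3 xenografts, one per group, received 60 mg/kg by tail vein in Solutol HS15/ethanol/0.9% NaCl. Mice were euthanised at 24 h. Liver, lungs, kidneys, spleen, small intestine and tumour were homogenised in methanol (50 mg/ml) on ice and mixed 1:1 with acetonitrile containing 0.2% formic acid and internal standard. Samples were centrifuged at 4°C and analysed by HPLC/MS.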

liver functions = test: Serum liver enzyme levels; type: in vivo; settings: for serum liver enzyme activities: 25 mg/kd/day, each day for 8 days, blood 3 days after last treatment
liver = test: Histopathological analysis on livers; type: in vivo; settings: 150 mg/kg once, livers harvested 48 h after treatment
Outline: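 Mice received a single 150 mg/kg dose of test compound. Livers were harvested at 48 h, sectioned and examined histologically, with two mice per group.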

[13] = Stability of powder during storage; type: physicochemical; settings: for stability of powder (remaining): 37°C; for time powder stable without detectable changes: non-evacuated container
Outline: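 Powdered test compounds were stored at 4°C, room temperature (21°C) or 37°C. Aliquots were taken at time points and kept at −20°C. Each was dissolved in DMSO, diluted with 9 volumes of acetonitrile and analysed by C18 HPLC (acetonitrile/water gradient with 0.2% formic acid, UV 280 nm).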

H157 cells [14] = test: Cell viability, sulforhodamine B assay; type: cell-based; settings: H157, 3 days after treatment
Outline: (§1)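 Human lung cancer cells were treated with a range of test-compound concentrations. Viability was read by sulforhodamine B assay 3 days after treatment. DMSO-treated control cells were set as 100. Values are mean ± SD of quadruplicate wells.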

H460 cells [15] = test: Cell viability, sulforhodamine B assay; type: cell-based; settings: H460, 3 days after treatment
Outline: as §1

[16] = Release of NSC-743380 from esterified derivatives in PBS; type: physicochemical; settings: PBS pH 7.4, 0.5 mg/ml, 37°C
Outline: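 Test compound was made to 0.5 mg/ml in PBS pH 7.4 containing 12% DMSO and 18% acetonitrile (diluted from a DMSO/acetonitrile stock). It was held in a 37°C water bath for up to 24 h. Aliquots were taken at 0–24 h, frozen at −20°C, diluted 50-fold in acetonitrile and run on C18 HPLC (acetonitrile/water gradient, 0.2% formic acid, UV 280 nm). Data come from one of two experiments.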

Calu3 cells [17] = test: Cell viability, sulforhodamine B assay; type: cell-based, human; settings: Calu3, 3 days after treatment
Outline: as §1

[18] = 150 mg/kg i.p. daily for 3 days, 3 mice/group
[19] = 300 mg/kg i.p. on day 1 and day 2, 3 Balb/c mice/group
[20] = animals treated with oncrasin-266, 60 mg/kg i.v.
[21] = 150 mg/kg daily for 3 days, blood on day 6, surviving mice

For `OCc1cn(Cc2cccc(Cl)c2)c2ccccc12` [NSC-743380], the “sensitivity of cells to NSC743380 therapy” value (“sensitivity of cells” for short) (H1299 cells [1]) is given as “resistant”, the “loss in injectable solution” value ([2]; 37°C, 7 h) is given as “more than 20%” and the “change in injectable solution” value ([2]; room temperature, 7 h) is given as “little change”. The “in vivo tumor suppression” value [3] was “significant in vivo tumor suppression”, the “sensitivity of cells” value (H157 cells [4]) was “highly sensitive” and the “behaviour in solutions with water” value [5] was “tends to form dimers in solutions with water and loses activity”. The “maximum tolerated dose / tolerability” value [6] was “much better tolerated”, the “sensitivity of cells” value (Calu3 cells [7]) was “highly sensitive” and the “time stable in stock solution” value ([8]; room temperature) was “at least 1 weeks”. For the same compound, the “survival / death of mice” value (Balb/c mice; [18]) was “Two mice in the NSC-743380-treated group died on day 5”, the “survival / death of mice” value (Balb/c mice; [19]) was “All three mice injected with NSC-743380 died on day 3” and the “sensitivity of cells” value (H460 cells [9]) was “highly sensitive”. The “anticancer activity (cell viability)” value (H1299 cells [10]) was “resistant”, the “anticancer activity in xenograft tumor model” value [11] was “more effective anticancer activity” and the “tissues in which NSC-743380 was detectable” value [12, 20] was “liver, lungs, kidneys, and subcutaneous tumor tissue”. For the same compound, the “tissues in which NSC-743380 was detected” value ([12]; mice treated with NSC-743380, 60 mg/kg i.v.) was “lungs, intestine, and subcutaneous tumor tissue”, the “serum liver enzyme activities” value (liver functions) was “mostly in normal ranges” and the “blood alanine transaminase (ALT)” value (liver functions; [21]) was “about 1936 Units/L”. The “histopathological changes in liver” value (liver) was “liver cell damage (necrosis) was obvious” and the “stability of powder (remaining)” value ([13]; over 14 days) was < 5%.

In the case of `O=C(CC1CCCCC1)OCc1cn(Cc2cccc(Cl)c2)c2ccccc12` [oncrasin-266, [1-(3-chlorobenzyl)-1H-indol-3-yl]methyl 2-cyclohexylacetate], the “release of NSC-743380 from oncrasin-266” value ([2]; injectable solution, 7 hours, 37°C) was “higher than 10%”, the “oncrasin-266 hydrolyzed to release NSC-743380” value ([2]; injectable solution, within 7 hours, room temperature) was “about 10%” and the “anticancer activity (cell viability)” value (H157 cells [14]) was “equivalent anticancer activity as NSC743380”. For the same compound, the “anticancer activity (cell viability)” value (H460 cells [15]) was “equivalent anticancer activity as NSC743380”, the “time to complete the release of NSC-743380” value [16] was “about 6 hours” and the “time stable in stock solution” value ([8]; 4°C) was “at least 4 weeks”. The “time stable in stock solution” value ([8]; room temperature) was “at least 2 weeks”, the “anticancer activity (cell viability)” value (Calu3 cells [17]) was “equivalent anticancer activity as NSC743380” and the “survival / death of mice” value (Balb/c mice; [18]) was “none of the oncrasin-266-treated mice died”. For the same compound, the “survival / death of mice” value (Balb/c mice; [19]) was “one died on day 4 and the remaining two survived for at least 2 weeks”, the tolerability in vivo (Balb/c mice; 150-300 mg/kg i.p., mice) was “better tolerated than NSC-743380” and the “anticancer activity (cell viability)” value (H1299 cells [10]) was “resistant”. For the same compound, the “oncrasin-266 detected in the liver” value [12, 20] was “high concentration”, the “serum liver enzyme activities” value (liver functions) was “mostly in normal ranges” and the “blood alanine transaminase (ALT)” value (liver functions; [21]) was “about 115 Units/L”. The “blood alkaline phosphatase (ALP)” value (liver functions; [21]) was ~50 Units/L, the “histopathological changes in liver” value (liver) was “no obvious changes” and the “time powder stable without detectable changes” value ([13]; 4°C) was “at least 90 days”. For the same compound, the “stability of powder (remaining)” value ([13]; by day 90) was < 5% and the “time powder stable without detectable changes” value ([13]; room temperature) was “at least 90 days”.
